Test results as given in the RNAGym collection of RNA variant scans (doi:10.1126/science.aae0568).
Fewer inactive variants are shown than the library holds.

B1: tRNA (parent)
chain: GUUCCGUUGGCGUAAUGGUAACGCGUCUCCCUCCUAAGGAGAAGACUGCGGGUUCGAGUCCCGUACGGAACG

Variants of: B1
Experiment: yeast fitness relative to wild type (ratio to wild type); higher = fitter; tRNA-Arg(CCU), competitive growth, 37 C, YPD
In short: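 A pool of Saccharomyces cerevisiae strains, each with a tRNA-Arg(CCU) gene variant at the native genomic locus, was competed in YPD at 37°C for 24 hours across six parallel replicates. The variants had been chemically synthesised at a 3% per-site mutation rate over 69 sites, and gene amplicons before and after competition were read by 100-nucleotide paired-end sequencing. Darwinian fitness relative to wild type rested on changes in genotype frequencies. Genotypes required ≥ 100 starting reads, and estimates < 0.5 were set to 0.5.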

Row | Variant | yeast fitness
1 | A21U G50A C62G | 0.601
2 | C22A C49A C61U | ≤ 0.5
3 | A21U C49A C62G G68U | 0.626
4 | A21U G39A C66U | 0.55
5 | A21U G41C A43C C49A C62U | ≤ 0.5
6 | A21U A65C | 0.793
7 | A21U U26C C60U | ≤ 0.5
8 | A21U C22G C55A G56C G67C | ≤ 0.5
9 | C22A G51C G68C | ≤ 0.5
10 | C22G A57U | 0.619
11 | A21U G25A G51A C60A | ≤ 0.5
12 | A21U A43U | 0.901
13 | C22G A43U G52A U54C G56U U64C | ≤ 0.5
14 | C22A C29U C60A C66U | ≤ 0.5
15 | C22G C27G A37G G38A | 0.532
16 | A21U U64C | 0.775
17 | A21U A43U C49G | ≤ 0.5
18 | A21U U28A U35G G58A C62G | ≤ 0.5
19 | A21U U53C U54G | ≤ 0.5
20 | A21U U28A A40U A45U | 0.878
21 | A21U C22U G51C G52A U59G | ≤ 0.5

Row | Variant | yeast fitness
22 | C22A G48A G51A | 0.582
23 | C22A U26C U47C | 0.541
24 | A21U C27A G41C G44A C55U C62G | 0.648
25 | C22G C27G C31G G56A C61G A69U | ≤ 0.5
26 | C22G A45C A57U C62A | 0.716
27 | C22A A42U G44A C62U | ≤ 0.5
28 | A21U U53A C66U | ≤ 0.5
29 | C22A G58A | 0.866
30 | A21U C55A | ≤ 0.5
31 | A21U C27A G50C G52C | ≤ 0.5
32 | C22G C24G G50A C66U A69C | ≤ 0.5
33 | A21U A42G G50C U59C | ≤ 0.5
34 | C22A C27A G52C G63A | ≤ 0.5
35 | A21U A65G A70C | 0.56
36 | A21U C34A | 0.573
37 | A21U C34G | 0.597
38 | C22A C46G G52A | ≤ 0.5
39 | C22A C27A U59C | 0.586
40 | C22G C24G U32A C66U | ≤ 0.5
41 | A21U U54G | ≤ 0.5
42 | C22G A57G C61A | ≤ 0.5

Row | Variant | yeast fitness
43 | C22A C29U C66U | ≤ 0.5
44 | C22A C27G A36G | ≤ 0.5
45 | C22G C24A G44C G51A G58C U59A | ≤ 0.5
46 | A21U C22U C30G U59G A65U | ≤ 0.5
47 | C22A C29A A43U | ≤ 0.5
48 | C22G C24G U47C | 0.642
49 | C22G C27G U54C C66U | ≤ 0.5
50 | C22A G50C | 0.627
51 | A21U C22G A69U | 0.613
52 | A21U U26G A70C | 0.729
53 | A21U C33G A42G G44A | 0.541
54 | C22A A57G C60A | ≤ 0.5
55 | A21U C29A C30U C62G U64A | ≤ 0.5
56 | C22A C46A A65U | 0.687
57 | A21U U32C A36G A37U U53G | ≤ 0.5
58 | C22G A37C A42G | ≤ 0.5
59 | C22A G23A A37G U54G | ≤ 0.5
60 | A21U C22A G38C U54G C60A | 0.846
61 | C22G C24G C29U C33U A37C G52A | 0.625
62 | C22A U47A | 0.629
63 | A21U C29G G63A | 0.618

Row | Variant | yeast fitness
64 | C22A A37U G44A A70G | ≤ 0.5
65 | A21U C27G C33U C34A | ≤ 0.5
66 | A21U G68C | 0.687
67 | A21U C31G A45C | ≤ 0.5
68 | A21U C30U A40C U59C C62U G67U | 0.554
69 | A21U C22U U59C | ≤ 0.5
70 | A21U G50C C66G | ≤ 0.5
71 | C22G C24G C29U C33U A37C G52A C66U | 0.548
72 | A21U C31G | 0.842
73 | C22G A65C | 0.863
74 | C22G A37U A57C | ≤ 0.5
75 | A21U G25A C60U G68U | ≤ 0.5
76 | C22G A36G C46U | 0.709
77 | C22A U28G G67U | ≤ 0.5
78 | C22G A42C | 0.635
79 | C22A A37U | 0.578
80 | A21U A40U A45U | 0.625
81 | C22G C27G C30A U32G C55G | ≤ 0.5
82 | A21U U35C G44A G48C C55G A69U | ≤ 0.5
83 | C22A A57G | 0.916
